Molecules are shown by their SMILES. Active and inactive are the calls of the source. The rule behind the calls is not given here.

We go through six compounds from ChEMBL document CHEMBL3045352, “Papyracillic acid, a phytotoxic 1,6-dioxaspiro[4,4]nonene produced by Ascochyta agropyrina Var. nana, a potential mycoherbicide for Elytrigia repens biocontrol” (J Agric Food Chem, 2009).

Common to all, as to format: functional, organism-based
Test [1] concerns Bacillus subtilis. Kind of test: Antimicrobial activity against Bacillus subtilis assessed as zone of lysis at 50 ug/disk. Put shortly: (§1)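 Paper-disk assay against C. tropicalis, X. campestris and B. subtilis. Standard testing used 50 μg per disk. For concentration dependence, doses ran from 1.5 to 100 μg/disk. Each bioassay was run twice with at least three replicates. Means were compared by Fisher's LSD.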

Test [2] concerns Xanthomonas campestris. The test is described as follows: Antimicrobial activity against Xanthomonas campestris assessed as zone of lysis at 50 ug/disk. Put shortly: as §1
The subject of test [3] is Elymus repens. The test is described as follows: Mycoherbicidal activity against Elymus repens (couch grass) assessed as decrease in length of necrotic lesions at 1 mg/ml by leaf-disk puncture assay. Summed up:
(§2)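 Leaf disk-puncture bioassay on leaves of host and nonhost plants. Compound was applied at 1 mg/mL, and necrosis was read 3 days post-application. Each bioassay was run twice with at least three replicates. Error bars are standard error, and means were compared by Fisher's LSD.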

The subject of test [4] is Cirsium arvense. Kind of test: Mycoherbicidal activity against Cirsium arvense (Canada thistle) assessed as decrease in length of necrotic lesions at 0.5 mg/ml by leaf-disk puncture assay. Summed up:
(§3)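 Dose-response leaf disk-puncture on E. repens and C. arvense leaves. Concentrations ran from 0.06 to 2 mg/mL (0.6-20 μg/disk), and necrotic symptoms were scored 2 days post-application. Each bioassay was run twice with at least three replicates. Means were compared by Fisher's LSD.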

The next test deals with Rosa pendulina. The test is described as follows: Mycoherbicidal activity against Rosa pendulina assessed as decrease in length of necrotic lesions at 1 mg/ml by leaf-disk puncture assay. Summed up:
as §2

The subject of the next test is Trifolium pratense. Kind of test: Mycoherbicidal activity against Trifolium pratense (red clover) assessed as decrease in length of necrotic lesions at 1 mg/ml by leaf-disk puncture assay. Summed up:
as §2

In another test the test system is Sonchus arvensis. The test is described as follows: Mycoherbicidal activity against Sonchus arvensis (field sow-thistle) assessed as decrease in length of necrotic lesions at 1 mg/ml by leaf-disk puncture assay. Put shortly: as §2
Another test deals with Taraxacum officinale. The test is described as follows: Mycoherbicidal activity against Taraxacum officinale (dandelion) assessed as decrease in length of necrotic lesions at 1 mg/ml by leaf-disk puncture assay. Put shortly: as §2
The test system of a further test is Rumex confertus. The test is described as follows: Mycoherbicidal activity against Rumex confertus (Asian dock) assessed as decrease in length of necrotic lesions at 1 mg/ml by leaf-disk puncture assay. Put shortly:
as §2

Test [5] deals with Elymus repens. Kind of test: Mycoherbicidal activity against Elymus repens (couch grass) assessed as decrease in length of necrotic lesions at 0.5 mg/ml by leaf-disk puncture assay. Summed up:
as §3

Test [6] has as its system Xanthomonas campestris. Kind of test: Antimicrobial activity against Xanthomonas campestris assessed as zone of lysis at 6.25 ug/disk. Summed up:
as §1

In test [7] the test system is Bacillus subtilis. Kind of test: Antimicrobial activity against Bacillus subtilis assessed as zone of lysis at 6.25 ug/disk. Summed up: as §1
Test [8] deals with Candida tropicalis. The test is described as follows: Antimicrobial activity against Candida tropicalis assessed as growth inhibition at 6.25 ug/disk. Put shortly: as §1
Test [9] has as its system Cirsium arvense. The test is described as follows: Mycoherbicidal activity against Cirsium arvense (Canada thistle) assessed as decrease in length of necrotic lesions at 1 mg/ml by leaf-disk puncture assay. Put shortly:
as §2

Another test concerns Chenopodium album. Kind of test: Mycoherbicidal activity against Chenopodium album assessed as decrease in length of necrotic lesions at 1 mg/ml by leaf-disk puncture assay. Summed up: as §2
Another test concerns Hordeum vulgare. Kind of test: Mycoherbicidal activity against Hordeum vulgare (barley) assessed as decrease in length of necrotic lesions at 1 mg/ml by leaf-disk puncture assay. Summed up: as §2
For a further test, the system named is Cannabis sativa. The test is described as follows: Mycoherbicidal activity against Cannabis sativa (hemp) assessed as decrease in length of necrotic lesions at 1 mg/ml by leaf disk puncture assay. Summed up:
as §2

The subject of the next test is Phleum pratense. The test is described as follows: Mycoherbicidal activity against Phleum pratense (timothy grass) assessed as decrease in length of necrotic lesions at 1 mg/ml by leaf-disk puncture assay. Put shortly: as §2
The test system of test [10] is Candida tropicalis. Kind of test: Antimicrobial activity against Candida tropicalis assessed as growth inhibition at 50 ug/disk. Summed up:
as §1

As for `COC1=CC(=O)O/C1=C(/COC(C)=O)C(C)C(C)=O` (stereo unspecified), the result with Bacillus subtilis [1], with Xanthomonas campestris [2] and with Elymus repens [3] was Active.
On to `C=C1[C@H](C)[C@](C)(O)O[C@]12OC(=O)C=C2OC`, for which the result with Cirsium arvense [4], in the test on Rosa pendulina, in the test with Trifolium pratense, with Sonchus arvensis, in the test on Taraxacum officinale and with Rumex confertus was Active. For the same compound, the outcome in the test on Elymus repens [5], with Xanthomonas campestris [6], in the test on Bacillus subtilis [7], with Cirsium arvense [9], in the test with Chenopodium album and in the test with Elymus repens [3] was Active. Moreover, the outcome in the test on Hordeum vulgare and in the test with Phleum pratense was Active. For the same compound, the “growth inhibition (GI)” value with Candida tropicalis [8] is “Active”. The result in the test on Cannabis sativa was inactive.
Consider `COC1=CC(=O)O/C1=C(\COC(C)=O)C(C)C(C)=O` (stereo unspecified), for which the result in the test with Cirsium arvense [9] and with Elymus repens [3] was Active.
As for `C=C(C(C)C(C)=O)C1(OC(C)=O)OC(=O)C=C1OC` (stereo unspecified), the result in the test with Bacillus subtilis [1], in the test with Xanthomonas campestris [2], with Cirsium arvense [9] and with Elymus repens [3] was Active.
For the compound `C=C1[C@H](C)[C@](C)(OC)O[C@]12OC(=O)C=C2OC`, the result in the test with Bacillus subtilis [1], in the test with Xanthomonas campestris [2], with Cirsium arvense [9] and with Elymus repens [3] was Active. In the test with Candida tropicalis [10], the “growth inhibition (GI)” value is “Active”.
On to `C=C(C(=O)/C(=C\C(=O)OC)OC)C(C)C(C)=O` (stereo unspecified), for which the result in the test with Cirsium arvense [9] was Active.
